Reference: paper PMC3897123 (MedChemComm, 2013)

Tests used:
[1] = target: T1, Nox4 (Homo sapiens, UniProt Q9NPH5); assay: Amplex Red assay of constitutive Nox4 activity; assay type: cell-based; details: for Nox4 activity (in words): Amplex Red, COS-Nox4 cells
T1 sequence (Q9NPH5 1-578): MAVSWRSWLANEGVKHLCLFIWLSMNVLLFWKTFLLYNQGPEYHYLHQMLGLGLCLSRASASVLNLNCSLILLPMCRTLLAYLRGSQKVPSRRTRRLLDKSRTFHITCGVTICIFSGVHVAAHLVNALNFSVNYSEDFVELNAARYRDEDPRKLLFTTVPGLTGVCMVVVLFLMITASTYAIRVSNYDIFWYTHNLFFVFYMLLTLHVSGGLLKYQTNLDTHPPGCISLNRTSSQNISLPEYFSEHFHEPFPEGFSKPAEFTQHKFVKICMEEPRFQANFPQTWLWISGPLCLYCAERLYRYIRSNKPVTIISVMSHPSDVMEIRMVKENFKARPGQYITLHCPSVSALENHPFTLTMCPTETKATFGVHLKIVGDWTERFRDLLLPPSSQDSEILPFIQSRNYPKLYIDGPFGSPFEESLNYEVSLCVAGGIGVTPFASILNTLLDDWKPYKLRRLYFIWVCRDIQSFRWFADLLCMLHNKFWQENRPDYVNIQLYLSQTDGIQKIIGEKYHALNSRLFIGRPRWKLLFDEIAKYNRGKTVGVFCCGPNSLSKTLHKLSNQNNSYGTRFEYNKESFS
T1 sequence (P13498 2-195 partner limits assumed): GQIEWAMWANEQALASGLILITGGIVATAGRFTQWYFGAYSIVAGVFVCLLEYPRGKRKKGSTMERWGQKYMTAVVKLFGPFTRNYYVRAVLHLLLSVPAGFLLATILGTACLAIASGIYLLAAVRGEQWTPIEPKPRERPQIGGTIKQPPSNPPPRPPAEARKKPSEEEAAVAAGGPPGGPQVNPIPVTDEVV
In short: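 Transiently transfected COS-Nox4 cells, unstimulated (constitutive activity), pretreated with various test compound concentrations for 15 min. The initial rate of H2O2 production is read by Amplex Red fluorescence. Results are given as % of vehicle control, mean ± SEM of 3–7 independent experiments; IC50 comes from the concentration–response curve.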

[2] = target: T2, Nox1 (Homo sapiens, UniProt Q9Y5S8); assay type: cell-based; details: for Nox1 activity (in words): summary of Table 1
T2 sequence (Q9Y5S8 1-564): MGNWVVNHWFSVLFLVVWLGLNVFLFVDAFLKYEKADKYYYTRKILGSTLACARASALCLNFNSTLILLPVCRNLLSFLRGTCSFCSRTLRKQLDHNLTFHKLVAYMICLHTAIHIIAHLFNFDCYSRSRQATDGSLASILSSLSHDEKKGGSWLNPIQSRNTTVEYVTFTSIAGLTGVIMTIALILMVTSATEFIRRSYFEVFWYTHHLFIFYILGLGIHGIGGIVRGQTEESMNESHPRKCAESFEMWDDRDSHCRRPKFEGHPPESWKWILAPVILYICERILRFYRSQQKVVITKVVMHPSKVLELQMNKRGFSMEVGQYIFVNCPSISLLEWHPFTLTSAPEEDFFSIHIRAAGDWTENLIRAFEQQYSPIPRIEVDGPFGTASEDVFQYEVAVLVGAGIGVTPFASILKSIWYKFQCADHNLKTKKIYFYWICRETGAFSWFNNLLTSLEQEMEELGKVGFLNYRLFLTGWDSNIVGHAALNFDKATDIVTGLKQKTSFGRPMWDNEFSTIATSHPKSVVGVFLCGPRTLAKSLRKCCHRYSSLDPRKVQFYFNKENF
T2 sequence (P13498 2-195 partner limits assumed): T1 sequence (P13498 2-195 partner limits assumed)

[3] = target: T3, Nox5 (Homo sapiens, UniProt Q96PH1); assay: L-012 assay of Nox5 activity in HEK-Nox5 cells; assay type: cell-based; details: summary of Table 1
T3 sequence (Q96PH1 1-765): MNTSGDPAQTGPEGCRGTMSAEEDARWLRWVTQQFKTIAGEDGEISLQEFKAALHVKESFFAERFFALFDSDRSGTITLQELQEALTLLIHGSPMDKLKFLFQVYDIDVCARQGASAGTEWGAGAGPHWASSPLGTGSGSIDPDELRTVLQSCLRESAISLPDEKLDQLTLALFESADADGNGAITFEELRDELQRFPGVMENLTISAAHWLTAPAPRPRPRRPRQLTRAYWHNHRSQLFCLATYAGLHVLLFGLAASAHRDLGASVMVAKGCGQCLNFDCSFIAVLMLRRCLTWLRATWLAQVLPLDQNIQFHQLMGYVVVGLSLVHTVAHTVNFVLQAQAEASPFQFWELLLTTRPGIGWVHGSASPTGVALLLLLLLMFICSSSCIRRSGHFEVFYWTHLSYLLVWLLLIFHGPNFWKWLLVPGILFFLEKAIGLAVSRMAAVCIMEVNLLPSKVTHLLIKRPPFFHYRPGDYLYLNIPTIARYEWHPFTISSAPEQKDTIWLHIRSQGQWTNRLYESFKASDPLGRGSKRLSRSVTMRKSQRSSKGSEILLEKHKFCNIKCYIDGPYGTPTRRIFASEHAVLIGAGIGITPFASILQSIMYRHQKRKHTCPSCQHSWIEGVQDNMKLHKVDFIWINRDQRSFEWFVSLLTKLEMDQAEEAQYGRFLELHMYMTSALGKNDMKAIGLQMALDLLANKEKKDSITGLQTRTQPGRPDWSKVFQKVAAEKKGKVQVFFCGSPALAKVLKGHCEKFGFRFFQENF

[4] = target: T4, Nox2 (Homo sapiens, UniProt P04839); assay: L-012 chemiluminescence assay of O2•− generation in whole COS-Nox2 cells; assay type: cell-based
T4 sequence (P04839 2-570 limits assumed): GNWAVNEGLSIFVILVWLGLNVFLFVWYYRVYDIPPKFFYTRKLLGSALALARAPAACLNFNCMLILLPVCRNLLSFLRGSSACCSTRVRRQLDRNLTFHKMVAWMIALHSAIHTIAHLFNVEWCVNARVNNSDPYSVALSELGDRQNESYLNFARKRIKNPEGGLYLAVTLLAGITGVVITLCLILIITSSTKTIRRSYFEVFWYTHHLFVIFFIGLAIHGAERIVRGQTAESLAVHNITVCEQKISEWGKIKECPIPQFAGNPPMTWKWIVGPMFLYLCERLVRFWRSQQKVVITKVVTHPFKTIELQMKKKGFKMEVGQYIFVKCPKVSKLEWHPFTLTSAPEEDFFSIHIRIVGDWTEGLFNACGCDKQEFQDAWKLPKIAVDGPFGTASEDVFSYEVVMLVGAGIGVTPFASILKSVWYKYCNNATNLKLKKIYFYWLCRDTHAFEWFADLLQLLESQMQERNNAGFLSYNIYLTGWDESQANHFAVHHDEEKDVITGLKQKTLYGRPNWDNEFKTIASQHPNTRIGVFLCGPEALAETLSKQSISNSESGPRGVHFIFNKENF
T4 sequence (P13498 2-195 partner limits assumed): T1 sequence (P13498 2-195 partner limits assumed)
In short: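 Stable Nox2-transfected COS cells, stimulated with 5 μM PMA; O2•− is detected by L-012 chemiluminescence. The primary screen of library compounds ran at 100, 50, 25 and 12.5 μM. Follow-up concentration–response data are expressed as % of vehicle control (mean ± SEM of 3–7 independent experiments), and IC50 is extrapolated from the curve slope.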

[5] = tested on: cell viability; assay: CytoTox-Glo cell viability assay; assay type: cell-based; details: only at the highest concentration tested
[6] = target: T4, Nox2; assay: Amplex Red assay of ROS generation in whole COS-Nox2 cells; assay type: cell-based
In short: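 Whole COS-Nox2 cells stimulated with 5 μM PMA, with SOD added to convert O2•− to H2O2. H2O2 is read by Amplex Red fluorescence across a concentration range of test compound. Activity is expressed as % of vehicle control, as mean ± SEM of 3–7 independent experiments; IC50 is derived from the concentration–response curve.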

[7] = target: T4, Nox2; assay: Cell-free Nox2 activity in lysed COS-Nox2 cells; assay type: biochemical; details: 6.3 μM compound; COS-Nox2 cell lysate, 130 μM LiDS, 180 μM NADPH
In short: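 Cell-free system: COS-Nox2 cell lysate is preincubated with test compound for 15 min at 25 °C. Subunits are assembled with 130 μM LiDS, and the reaction is started with 180 μM NADPH. O2•− is measured as the initial linear rate of SOD-inhibitable cytochrome C reduction, in nmol O2•− per min per 10^7 cell equivalents.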

C=C(C)C[C@H]1[C@H]2c3c(-c4ccc(Cl)c(Cl)c4)cccc3[C@H](CC2(C)C)N1Cc1ccc2c(c1)OCO2 [Compound 12b]
IC50 [1]: > 100 µM

C=C(C)C[C@H]1[C@H]2c3c(Br)cccc3[C@H](CC2(C)C)N1S(C)(=O)=O [Compound 14a]
IC50 [2]: > 100 µM

C=C(C)C[C@H]1[C@H]2c3c(Br)cccc3[C@H](CC2(C)C)N1CCCCC [Compound 11g]
Nox1 activity (in words) [2]: virtually no effect
Nox4 activity (in words) [1]: virtually no effect
Nox5 activity (in words) [3]: virtually no effect

C=C(C)C[C@H]1[C@H]2c3c(Br)cccc3[C@H](CC2(C)C)N1Cc1ccnc2ccccc12 [Compound 11b]
IC50 [1]: > 100 µM

C=C(C)C[C@H]1[C@H]2c3c(Br)cccc3[C@H](CC2(C)C)N1Cc1cccs1 [Compound 11h]
Nox1 activity (in words) [2]: virtually no effect
IC50 [1]: > 100 µM
Nox4 activity (in words) [1]: virtually no effect
Nox5 activity (in words) [3]: virtually no effect

C=C(C)C[C@@H]1N[C@H]2CC(C)(C)[C@@H]1c1ccccc12 [Compound 8]
Activity in primary screen ([4]; UPCMLD library screen at 100, 50, 25, and 12.5 μM, L-012, COS-Nox2 cells): inactive
IC50 [1]: > 100 µM

C=C(C)C[C@H]1[C@H]2c3c(Br)cccc3[C@H](CC2(C)C)N1S(=O)(=O)c1ccc(F)cc1 [Compound 14b]
IC50 [1]: > 100 µM

CC(C)C[C@@H]1N[C@H]2CC(C)(C)[C@@H]1c1c(Br)cccc12 [Compound 13]
Nox2 inhibitory activity (in words) ([4]; text summary of Table 1 (Amplex Red and L-012 assays)): retained inhibitory activity
Nox1 activity (in words) [2]: retained inhibitory activity
Nox5 activity (in words) [3]: retained inhibitory activity
Effect on cell viability [5]: effect on cell viability

C=C(C)C[C@@H]1N[C@H]2CC(C)(C)[C@@H]1c1c(-c3cccnc3)cccc12 [Compound 12d]
IC50 [6]: > 100 µM
IC50 [4]: > 100 µM

C=C(C)C[C@H]1[C@H]2c3c(Br)cccc3[C@H](CC2(C)C)N1Cc1c[nH]c2ccccc12 [Compound 11c]
IC50 [1]: > 100 µM

C=C(C)C[C@@H]1N[C@H]2CC(C)(C)[C@@H]1c1c(Br)cccc12 [Compound 7]
LiDS-stimulated O2•− generation [7]: almost non-stimulated levels
Effect on cell viability [5]: effect on cell viability
